From ChEMBL document CHEMBL1944589, “Identification of novel SAR properties of the Jak2 small molecule inhibitor G6: significance of the para-hydroxyl orientation” (2012)
Calls of active or inactive are those of the source. No cut-off for these calls is given here.

How the values were obtained:
HEL [1] = test: Growth inhibition of human HEL cells expressing Jak2 V617F mutation after 72 hrs by trypan blue exclusion B assay; format: functional, cell-based
Procedure, shortened: (§1)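 HEL cells were incubated with graded compound concentrations for 72 h. Viability was determined by trypan blue exclusion.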

HEL [2] = test: Growth inhibition of human HEL cells expressing Jak2 V617F mutation at 0.03 to 30 uM by trypan blue exclusion B assay; format: functional, cell-based; details: TDE = time-dependent effect
HEL [3] = test: Growth inhibition of human HEL cells expressing Jak2 V617F mutation at 0.85 uM after 72 hrs by trypan blue exclusion B assay; format: functional; details: read-out: GI; procedure, shortened: as §1
HEL [4] = test: Growth inhibition of human HEL cells expressing Jak2 V617F mutation at 0.03 to 30 uM at 24 to 72 hrs by trypan blue exclusion B assay; format: functional, cell-based
BaF3 [5] = test: Growth inhibition of mouse BAF3 cells expressing Jak2 […] mutation after 72 hrs by MTS assay; format: functional, cell-based
Procedure, shortened: (§2)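 Ba/F3 cells expressing EpoR and Jak2-V617F were incubated with graded compound concentrations for 72 h. Viability was read by MTS assay. Data come from two independent experiments, each in triplicate.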

BaF3 [6] = test: Growth inhibition of mouse BAF3 cells expressing Jak2 V617 mutation at 0.03 to 30 uM by MTS assay; format: functional, cell-based; details: TDE = time-dependent effect; procedure, shortened: as §2
[7] = biological target: Tyrosine-protein kinase JAK2 (Homo sapiens) (UniProt O60674); test: Inhibition of Jak2-mediated STAT5 phosphorylation at Try694 in human HEL cells at 25 uM after 24 hrs by Western blot analysis; format: cell-based
Chain of Tyrosine-protein kinase JAK2 (Homo sapiens) (O60674 whole entry): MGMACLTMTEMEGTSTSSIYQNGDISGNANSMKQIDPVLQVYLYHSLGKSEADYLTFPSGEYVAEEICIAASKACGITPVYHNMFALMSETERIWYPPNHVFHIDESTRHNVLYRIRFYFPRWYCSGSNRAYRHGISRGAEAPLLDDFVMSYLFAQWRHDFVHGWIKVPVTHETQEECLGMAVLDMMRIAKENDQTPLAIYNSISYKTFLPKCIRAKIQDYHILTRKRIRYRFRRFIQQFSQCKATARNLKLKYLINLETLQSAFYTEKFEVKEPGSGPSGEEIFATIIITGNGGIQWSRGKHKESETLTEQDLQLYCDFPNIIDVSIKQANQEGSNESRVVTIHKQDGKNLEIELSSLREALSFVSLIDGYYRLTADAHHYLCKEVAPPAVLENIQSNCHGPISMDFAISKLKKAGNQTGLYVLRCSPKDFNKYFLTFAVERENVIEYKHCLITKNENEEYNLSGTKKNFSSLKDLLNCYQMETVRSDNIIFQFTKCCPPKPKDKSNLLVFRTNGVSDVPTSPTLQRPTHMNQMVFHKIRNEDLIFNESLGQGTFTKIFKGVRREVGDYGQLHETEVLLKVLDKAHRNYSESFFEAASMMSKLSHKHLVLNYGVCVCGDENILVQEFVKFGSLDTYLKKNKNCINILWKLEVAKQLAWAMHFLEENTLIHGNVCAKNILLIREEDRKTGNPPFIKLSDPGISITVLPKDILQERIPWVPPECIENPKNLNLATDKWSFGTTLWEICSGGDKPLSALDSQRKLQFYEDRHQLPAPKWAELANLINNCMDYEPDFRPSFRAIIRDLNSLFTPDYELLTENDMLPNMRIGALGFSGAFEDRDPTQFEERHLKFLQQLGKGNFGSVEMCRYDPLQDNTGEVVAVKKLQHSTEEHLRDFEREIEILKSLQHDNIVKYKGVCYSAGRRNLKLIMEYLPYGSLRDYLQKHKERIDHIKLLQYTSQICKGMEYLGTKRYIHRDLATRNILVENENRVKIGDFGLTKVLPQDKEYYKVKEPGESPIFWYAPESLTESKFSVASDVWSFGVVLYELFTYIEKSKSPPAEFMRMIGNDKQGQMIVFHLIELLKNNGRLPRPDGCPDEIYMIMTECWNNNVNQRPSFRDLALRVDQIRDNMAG
Procedure, shortened: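 HEL cells were exposed to 25 μM of each compound for 24 h. Lysates were immunoprecipitated for STAT5 and phospho-STAT5 was detected by Western blot. Densitometry expressed phospho-STAT5 as percent of total, normalized to the DMSO control; n = 4.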

HEL [8] = test: Cell cycle arrest in human HEL cells assessed as decrease in cell population at G1 phase at 10 uM after 24 hrs by flow cytometric analysis; format: functional, cell-based
Procedure, shortened: (§3)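 HEL cells were exposed to 10 μM of each compound for 24 h. DNA content was then analyzed by flow cytometry. Data come from two experiments, each measured in triplicate.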

HEL [9] = test: Cell cycle arrest in human HEL cells assessed as increase in cell population at G2 phase at 10 uM after 24 hrs by flow cytometric analysis; format: functional, cell-based; procedure, shortened: as §3
HEL [10] = test: Cell cycle arrest in human HEL cells assessed as accumulation at G2/M phase at 10 uM after 24 hrs by flow cytometric analysis; format: functional, cell-based; procedure, shortened: as §3
HEL [11] = test: Cell cycle arrest in human HEL cells assessed as decrease in cyclin A expression at 25 uM after 24 hrs by Western blot analysis; format: functional, cell-based
Procedure, shortened: (§4)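 HEL cells were exposed to 25 μM of each compound for 24 h. Lysates were immunoblotted for cyclin A, cyclin B1 and CDK1, with β-actin as the loading control. Two independent experiments were run.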

HEL [12] = test: Cell cycle arrest in human HEL cells assessed as effect on cyclin B1 expression at 25 uM after 24 hrs by Western blot analysis; format: functional, cell-based; procedure, shortened: as §4
HEL [13] = test: Cell cycle arrest in human HEL cells assessed as effect on CDK1 expression at 25 uM after 24 hrs by Western blot analysis; format: functional, cell-based; procedure, shortened: as §4
HEL [14] = test: Induction of apoptosis in human HEL cells at 10 uM after 48 hrs by annexinV-propidium iodide staining-based flow cytometric analysis; format: functional, cell-based
Procedure, shortened: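 HEL cells were exposed to 10 μM of each compound for 48 h, then stained with Annexin V and propidium iodide and analyzed by flow cytometry. Early apoptosis was scored as Annexin V-positive, PI-negative. Data come from two independent experiments, each in triplicate.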

HEL [15] = test: Induction of apoptosis in human HEL cells assessed as cleavage of PARP at 25 uM after 24 hrs by Western blot analysis; format: functional, cell-based
Procedure, shortened: (§5)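 HEL cells were exposed to 25 μM of each compound for 24 h. Cleavage of PARP, caspase-3, Bid and Bim was assessed by Western blot. Two experiments were run for each blot.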

HEL [16] = test: Induction of apoptosis in human HEL cells assessed as cleavage of caspase-3 at 25 uM after 24 hrs by Western blot analysis; format: functional, cell-based; procedure, shortened: as §5
HEL [17] = test: Induction of apoptosis in human HEL cells assessed as cleavage of Bim at 25 uM after 24 hrs by Western blot analysis; format: functional, cell-based; procedure, shortened: as §5
HEL [18] = test: Induction of apoptosis in human HEL cells assessed as cleavage of Bid at 25 uM after 24 hrs by Western blot analysis; format: functional, cell-based; procedure, shortened: as §5
Bone marrow cell [19] = test: Anticolonegic activity in mouse bone marrow cells expressing Jak2 V617F mutation assessed as decrease in number of erythroid burst forming units at 25 uM after 24 hrs and measured on day 6; format: functional, cell-based
Procedure, shortened: (§6)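 Bone marrow cells taken from 6-month-old Jak2-V617F transgenic mice were incubated ex vivo in medium containing 25 μM of each compound for 0, 12 or 24 h. Cells were then washed, plated in methylcellulose (semi-solid) medium and cultured for 6 further days. BFU-E and CFU-GM colonies were counted. Each condition was run in duplicate and compared with the 0 h condition.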

Bone marrow cell [20] = test: Anticolonegic activity in mouse bone marrow cells expressing Jak2 V617F mutation assessed as decrease in number of granulocyte/macrophage colony forming units at 25 uM after 24 hrs and measured on day 6; format: functional, cell-based; procedure, shortened: as §6
Bone marrow cell [21] = test: Anticolonegic activity in mouse bone marrow cells expressing Jak2 V617F mutation assessed as decrease in number of erythroid burst forming units at 25 uM after 12 hrs and measured on day 6; format: functional, cell-based; procedure, shortened: as §6
Bone marrow cell [22] = test: Anticolonegic activity in mouse bone marrow cells expressing Jak2 V617F mutation assessed as decrease in number of granulocyte/macrophage colony forming units at 25 uM after 12 hrs and measured on day 6; format: functional, cell-based; procedure, shortened: as §6
[23] = biological target: Tyrosine-protein kinase JAK2 (Homo sapiens) (UniProt O60674); test: Jak2 autophosphorylation at 2.5 uM after 30 mins by Western blot analysis as % of control
[24] = biological target: Tyrosine-protein kinase JAK2 (Homo sapiens) (UniProt O60674); test: Jak2-mediated GST-STAT1 phosphorylation at 2.5 uM after 30 mins by Western blot analysis as % of control
HEL [25] = test: Growth inhibition of human HEL cells expressing Jak2 V617F mutation at 0.03 to 30 uM after 72 hrs by trypan blue exclusion B assay; format: functional, cell-based; procedure, shortened: as §1
BaF3 [26] = test: Growth inhibition of mouse BAF3 cells expressing Jak2 V617 mutation at 30 uM after 72 hrs by MTS assay; format: functional, cell-based; procedure, shortened: as §2

| SMILES | Activity (HEL [8]) | Activity (HEL [9]) | Activity (HEL [10]) | Activity (HEL [11]) | Activity (HEL [12]) | Activity (HEL [13]) | Activity (HEL [14]) | Activity (HEL [15]) | Activity (HEL [16]) | Activity (Bone marrow cell [19]) | Activity (Bone marrow cell [20]) | Activity (Bone marrow cell [21]) | Activity (Bone marrow cell [22]) | residual activity [23] [%] | residual activity [24] [%] | growth inhibition (GI) (HEL [25]) | also measured |
| --- | --- | --- | --- | --- | --- | --- | --- | --- | --- | --- | --- | --- | --- | --- | --- | --- | --- |
| CN(C)Cc1cc(/C=C/c2ccc(O)c(CN(C)C)c2)ccc1O | Active | Active | Active | Active | inactive | inactive | Active | Active | Active | Active | Active | Active | Active | 44.2 | 71.5 | – | growth inhibition (GI) (HEL [1]): Dose-dependent effect; growth inhibition (GI) (HEL [2]): tde; inhibition of growth at 0.85 µM (HEL [3]): 50%; growth inhibition (GI) (HEL [4]): Active; growth inhibition (GI) (BaF3 [5]): Dose-dependent effect; growth inhibition (GI) (BaF3 [6]): tde; inhibition [7]: Active; Activity (HEL [17]): Active; Activity (HEL [18]): Active |
| C/C(=C(/C)c1ccc(CN(C)C)c(O)c1)c1ccc(CN(C)C)c(O)c1 | Active | Active | Active | Active | inactive | inactive | Active | Active | Active | Active | Active | Active | Active | 98.4 | 104 | Active | – |
| CN(C)Cc1ccc(/C=C/c2ccc(CN(C)C)c(O)c2)cc1O | – | – | – | inactive | inactive | inactive | inactive | inactive | – | – | Active | – | – | 94.4 | 93.3 | Active | growth inhibition (GI) (BaF3 [26]): Active |
| C/C(=C(/C)c1ccc(O)c(CN(C)C)c1)c1ccc(O)c(CN(C)C)c1 | – | – | – | inactive | inactive | inactive | Active | Active | – | Active | Active | – | – | 89.1 | 89.1 | Active | – |
